These results are taken from PubChem BioAssay AID504382 (The Scripps Research Institute Molecular Screening Center, 2011).

About 460 (18%) of roughly 2,500 compounds were called active.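 The calls were made as follows: active = mean activation above a cutoff of low control average plus 3 SD from the earlier screen (cut at about 12% in these data); inactive = the rest.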 These entries were drawn from the full list.

This experiment can be described thus: compound fluorescence interference without thin filaments, confirmation, artefact control for cardiac RTF calcium sensitizer project, biochemical (AID 504382). The settings on record: IANBD fluorescence interference counterscreen, buffer, EC20 Ca2+; at 7.2 µM; active compounds read high; scaled: EC20 calcium 0, EC100 calcium 100. Put shortly: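 Doses – one dose of 7.2 µM, 0.7% DMSO · Buffer or medium – MOPS/KCl/MgCl2/EGTA/NTA/DTT buffer, pH 7.2 · Probe or stimulus – Ca2+ fixed at EC20, 0.472 mM · Measured by – fluorescence intensity, excitation 480 nm, emission 540 nm · Read-out – fluorescence interference versus control range · Timing – 15 min compound exposure at 25 °C · Replication – triplicate wells per compound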
A general note: The purpose of a counterscreen is to sort out artefacts and off-target activity.
With `C/C(=N/NC(=O)c1cc(C)[nH]n1)c1ccco1`, the fluorescence artifact activation is 0.79% (inactive).

For the molecule `C[C@H]1CCC(=O)N([C@H](CSc2ccc(Br)cc2)Cc2ccccc2)CC1`, the fluorescence artifact activation is 0.11% (inactive).

For `Cc1cc(C=C2C(=O)CCCC2=O)c(C)n1-c1ccccc1`, the fluorescence artifact activation is 0.05% (inactive).

As to `COc1ccccc1/C=C/C=C1\Oc2c(ccc(O)c2CN(C)C)C1=O`, the fluorescence artifact activation is 5.64% (inactive).

With `Cc1ccc(OCc2ccc(C(=O)O)o2)cc1C`, the fluorescence artifact activation is -0.09% (inactive).

Consider `CCOc1ccc2cc(/C=C/C(=O)c3ccco3)c(Cl)nc2c1`, for which the fluorescence artifact activation was 0.34% (inactive).

Turning to `COc1ccc(CCNC(=O)CN(C)S(=O)(=O)c2ccc3c(c2)CCC(=O)N3)cc1OC`, the fluorescence artifact activation was -0.01% (inactive).

Turning to `CC(C)CNC(=S)NC(=O)c1ccccc1Cl`, the fluorescence artifact activation is 32.2% (active).

As for `O=C(NCc1ccc(Cl)cc1)C1CCN(c2cnccn2)CC1`, the fluorescence artifact activation is 16% (active).

On to `CCOC(=O)c1sc(=NC(=O)c2cc(OC)c(OC)c(OC)c2)n(C)c1C`, for which the fluorescence artifact activation is 80.1% (active).

As to `CCN1C(=O)/C(=C/C=C2/CCCN2C)OC1=S`, the fluorescence artifact activation was 0.08% (inactive).

Take `O=c1oc2cc(O)ccc2cc1-c1nc2c(s1)CCc1ccccc1-2`: the fluorescence artifact activation was 0.02% (inactive).

`O=C(N/N=C/c1ccccc1OC(=O)c1ccc2c(c1)OCO2)c1cccc(F)c1`: the fluorescence artifact activation was 17.8% (active).

`NS(=O)(=O)c1cccc(NC(=O)CCc2ccc(S(=O)(=O)N3CCOCC3)cc2)c1`: the fluorescence artifact activation is 31.3% (active).

For `CC[n+]1c(/C=C/C=C/N(C(C)=O)c2ccccc2)sc2ccccc21`, the fluorescence artifact activation is 49.8% (active).

For `COC(=O)CN1C(=S)N(c2ccc(OC)cc2)C(=O)/C1=C/c1ccc(N2CCOCC2)cc1`, the fluorescence artifact activation was -0.04% (inactive).

Turning to `COc1cc([N+](=O)[O-])ccc1N/C=C/C(=O)c1cccs1`, the fluorescence artifact activation was 0.6% (inactive).

With `Cc1cc(Cl)ccc1OCC(=O)Nc1nc(-c2cccs2)cs1`, the fluorescence artifact activation is 0.04% (inactive).

Turning to `CN(/N=C/c1ccc(O)cc1O)c1ncc(C(F)(F)F)cc1Cl`, the fluorescence artifact activation is 0.11% (inactive).

Turning to `CCOC(=O)NC1(C(F)(F)F)C(=O)NC(C)=C1C(=O)OC` (configuration not stated), the fluorescence artifact activation was 5.24% (inactive).

For `O=C(COc1ccccc1F)NC1CC1`, the fluorescence artifact activation was 10.7% (inactive).

Take `Cc1cccc(/C=C2/SC(=O)N(Cc3ccccc3)C2=O)n1`: the fluorescence artifact activation is 15.4% (active).

Consider `Cc1ccc(C(=O)NCC(=O)OCC(=O)N(CC(C)C)c2c(N)n(Cc3ccccc3)c(=O)[nH]c2=O)cc1`, for which the fluorescence artifact activation is 0.05% (inactive).

On to `CC(=O)c1ccc2c(c1)c(C#N)c1ccccc1[n+]2[O-]`, for which the fluorescence artifact activation is 57.1% (active).

Regarding `O=C(CSC1=NS(=O)(=O)c2ccccc2N1)N1CCCCC1`, the fluorescence artifact activation was 1.61% (inactive).

As to `CCc1ccc2c(c1)C(NC(C)=O)C(=O)N2CC` (configuration not stated), the fluorescence artifact activation is -0.03% (inactive).

Turning to `O=[N+]([O-])c1ccc(C2=NN(c3ccccc3)C(c3ccco3)C2)cc1` (configuration not stated), the fluorescence artifact activation was -0.01% (inactive).

Take `CCOC(=O)c1c(NC(=S)N2CCN(C)CC2)sc2c1CCN(C(=O)OCC)C2`: the fluorescence artifact activation was 1.28% (inactive).

Take `C#CCOCCOCCOCCNc1nc(N2CCN(C(=O)CCCCCCCCCCNC(=O)[C@@H](CCSC)n3cc(CCO)nn3)CC2)nc(N2CCN(C(=O)CCCCCCCCCCNC(=O)[C@H](CCSC)n3cc(CCO)nn3)CC2)n1`: the fluorescence artifact activation is 0.15% (inactive).

In the case of `O=[n+]1c2c(n([O-])c3cc(F)c(N4CCCC4)cc31)CCC2`, the fluorescence artifact activation was 18.6% (active).

As to `CC(=O)NN1C(=O)/C(=C\c2ccc(O)cc2)SC1=S`, the fluorescence artifact activation was 0.69% (inactive).

For `COc1ccc(OC)c(NC(=O)NCCc2cccc(Cl)c2)c1`, the fluorescence artifact activation is 0.03% (inactive).

Regarding `CN(C)c1ccc(/C=C(/C#N)C(=O)NCc2ccccc2)o1`, the fluorescence artifact activation was 2.9% (inactive).

For the molecule `Cc1cc2nc(/C(C#N)=C\c3ccc(-c4ccccc4C(=O)O)o3)[nH]c2cc1C`, the fluorescence artifact activation was 0.09% (inactive).

With `C=CCn1c(SCC(=O)Nc2nccs2)nnc1-c1ccco1`, the fluorescence artifact activation is 0.29% (inactive).

Take `N#C/C(=C\c1ccc(Sc2ccc(Cl)cc2)o1)c1nc2ccccc2[nH]1`: the fluorescence artifact activation is -0.03% (inactive).

For the molecule `COc1c(O)cccc1-c1nnn(CCC(=O)OCC(=O)c2ccccc2)n1`, the fluorescence artifact activation was 10.9% (inactive).

Take `COc1ccc(C(=O)OC/C(O)=C(\C#N)c2nc3ccccc3[nH]2)cc1S(=O)(=O)N1CCOCC1`: the fluorescence artifact activation is 0.13% (inactive).

Consider `COc1ccc(-n2c(O)c(/C=N/NS(=O)(=O)c3ccc(C)c([N+](=O)[O-])c3)c3ccccc3c2=O)cc1OC`, for which the fluorescence artifact activation was -0.02% (inactive).

On to `COc1ccc(/C=C/C(=O)NC(=S)Nc2ccc(C(=O)O)cc2)cc1`, for which the fluorescence artifact activation is 6.95% (inactive).

As to `COc1ccc2c(CC(=O)N[C@@H](Cc3c[nH]c4ccccc34)C(=O)O)cc(=O)oc2c1`, the fluorescence artifact activation was 4.51% (inactive).

As for `CCCCN(C(=O)c1ccc([N+](=O)[O-])o1)c1c(N)n(CCCC)c(=O)[nH]c1=O`, the fluorescence artifact activation is -0.06% (inactive).

As for `Cc1ccc(-c2csc(NC(=O)CSc3nc4ccccc4o3)n2)cc1`, the fluorescence artifact activation was 0.77% (inactive).

With `CC1(C(=O)Nc2nnc(SCc3ccccc3)s2)Cc2ccccc2C(=O)O1` (configuration not stated), the fluorescence artifact activation was 4.5% (inactive).

For `COc1ccc(S(=O)(=O)Nc2cc(C)on2)cc1`, the fluorescence artifact activation is 26.7% (active).

Regarding `Cc1ccc2nc(/C(C#N)=C\c3ccc(N4CCOCC4)o3)[nH]c2c1`, the fluorescence artifact activation was 16.5% (active).

As to `COc1ccc(C(=O)c2sc3nc(C)cc(-c4cccs4)c3c2N)cc1`, the fluorescence artifact activation was 6.39% (inactive).

For the molecule `COc1ccc(NC(=O)C(c2ccc(C)cc2)N(C)C(=O)Cc2cccs2)cc1` (configuration not stated), the fluorescence artifact activation is 0.03% (inactive).

As to `CCOC(=O)N1CCN(C(=S)Nc2ccccc2C)CC1`, the fluorescence artifact activation is 7.89% (inactive).

For `Cc1ccc(/C=C2/NC(=O)N(Cc3ccccc3)C2=O)s1`, the fluorescence artifact activation was 0.01% (inactive).

Turning to `Cc1cc(C)c2c(=O)n(-c3ccccc3)[nH]c2n1`, the fluorescence artifact activation was 0.96% (inactive).

In the case of `CCOc1cc(N(CC)CC)ccc1/C=C(/C#N)c1nc2ccccc2[nH]1`, the fluorescence artifact activation was 0.26% (inactive).

As to `O=C(CSc1nnc(-c2ccco2)o1)NC1CCCCC1`, the fluorescence artifact activation was -0.05% (inactive).

As for `O=C(NCc1cccc(C(F)(F)F)c1)c1cccc(S(=O)(=O)NCc2ccccc2)c1`, the fluorescence artifact activation was 0.02% (inactive).

Turning to `CC(C)(C)c1ccc(C(=O)N/C(=C\c2cccs2)C(=O)NCc2ccco2)cc1`, the fluorescence artifact activation was 0.07% (inactive).

Take `O=S(=O)(O)c1nc2ccccc2n1Cc1ccccc1`: the fluorescence artifact activation was 16.5% (active).

Turning to `CCOC(=O)c1c(NC(=O)COC(=O)Cc2ccccc2[N+](=O)[O-])sc(C(=O)N(C)C)c1C`, the fluorescence artifact activation was -0.03% (inactive).

With `Clc1ccccc1/C=N/NC1=Nc2cccc3cccc1c23`, the fluorescence artifact activation was 0.08% (inactive).

For the molecule `O=C(C1=NN(c2ccccc2)C2C(=O)N(c3cccc(Cl)c3)C(=O)C12)c1ccccc1` (configuration not stated), the fluorescence artifact activation is 9.7% (inactive).

Consider `O=C1NC(c2ccco2)Nc2sc3c(c21)CCN(Cc1ccccc1)C3` (configuration not stated), for which the fluorescence artifact activation was 0.37% (inactive).

On to `Cn1c(/C(C#N)=C(\O)CN2CCN(Cc3ccccc3)CC2)nc2ccccc21`, for which the fluorescence artifact activation is -0.07% (inactive).

As for `O=C(NCCc1ccccc1)c1ccc(Cl)nc1`, the fluorescence artifact activation is 5.54% (inactive).
